This is an account of results in ChEMBL document CHEMBL3785007 (Drug Metabol Drug Interact, 2011).

As usually defined, the Cmax is the highest concentration seen after dosing. Usually CL/F stands for the apparent clearance, not corrected for the fraction that reaches the circulation.

A short description of series [1]: Cmax in healthy Chinese subject (8 subjects) with homozygous wild type NAT2 genotype at 300 mg, po administered after overnight fast by HPLC method. It counts as ADME, organism-based. On the set-up: dose 300 mg, route oral. The conditions noted are these: human, in vivo.
In series [2] the test system is Homo sapiens. The series is described as follows: AUC in healthy Chinese subject (8 subjects) with homozygous wild type NAT2 genotype assessed as N-acetylisoniazid at 300 mg, po administered after overnight fast by HPLC method. The conditions noted are these: in vivo. Type of series: ADME, organism-based. An outline of the steps:
(§1)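 Plasma separated within 1 h and stored at −70°C. Deproteinised with 10% perchloric acid, then reversed-phase C18 HPLC with UV detection at 266 nm. AUC by trapezoidal method extrapolated to infinity; mean±SD.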

The subject of series [3] is Homo sapiens. As to the kind of experiment: AUC in healthy Chinese subject (8 subjects) with homozygous wild type NAT2 genotype at 300 mg, po administered after overnight fast by HPLC method. It counts as ADME, organism-based. The following applies: in vivo. An outline of the steps: as §1
The subject of series [4] is Mycobacterium tuberculosis. The series is described as follows: Antitubercular activity against Mycobacterium tuberculosis in tuberculosis patient assessed as compound level in serum required to cause 90% maximum early bactericidal activity at 0.2 to 12 mg/kg after 2 hrs. It counts as functional.
Series [5] has as its system Homo sapiens. As to the kind of experiment: Cmax in healthy Chinese subject (8 subjects) with heterozygous mutant of NAT2 genotype assessed as N-acetylisoniazid at 300 mg, po administered after overnight fast by HPLC method. The following applies: in vivo. It counts as ADME, organism-based. Also on record: dose 300 mg, route oral.
Series [6] in a line: Cmax in healthy Chinese subject (8 subjects) with heterozygous mutant of NAT2 genotype at 300 mg, po administered after overnight fast by HPLC method. Type of series: ADME, organism-based. On the set-up: dose 300 mg, route oral. The following applies: human, in vivo.
Series [7] can be described thus: Clearance in healthy Chinese subject (8 subjects) with homozygous wild type NAT2 genotype at 300 mg, po administered after overnight fast by HPLC method. It counts as ADME, organism-based. The following applies: human, in vivo.
Series [8] relates to Homo sapiens. As to the kind of experiment: AUC in healthy Chinese subject (8 subjects) with heterozygous mutant of NAT2 genotype at 300 mg, po administered after overnight fast by HPLC method. Type of series: ADME, organism-based. The conditions noted are these: in vivo. An outline of the steps:
as §1

For series [9], the system named is Mycobacterium tuberculosis. As to the kind of experiment: Antitubercular activity against Mycobacterium tuberculosis in tuberculosis patient assessed as compound AUC (0 to infinity) required to cause 90% maximum early bactericidal activity at 0.2 to 12 mg/kg. Type of series: functional, organism-based.
Series [10] is described as follows: Cmax in healthy Chinese subject (8 subjects) with homozygous mutant of NAT2 genotype at 300 mg, po administered after overnight fast by HPLC method. Type of series: ADME, organism-based. On the set-up: dose 300 mg, route oral. The following applies: human, in vivo.
Series [11] relates to Homo sapiens. The series is described as follows: Clearance in healthy Chinese subject (8 subjects) with heterozygous mutant of NAT2 genotype assessed as N-acetylisoniazid at 300 mg, po administered after overnight fast by HPLC method. It counts as ADME, organism-based. The following applies: in vivo.
A short description of series [12]: Clearance in healthy Chinese subject (8 subjects) with heterozygous mutant of NAT2 genotype at 300 mg, po administered after overnight fast by HPLC method. It counts as ADME, organism-based. The conditions noted are these: human, in vivo.
The test system of series [13] is Homo sapiens. As to the kind of experiment: Clearance in healthy Chinese subject (8 subjects) with homozygous wild type NAT2 genotype assessed as N-acetylisoniazid at 300 mg, po administered after overnight fast by HPLC method. Type of series: ADME, organism-based. The following applies: in vivo.
Series [14] concerns Homo sapiens. As to the kind of experiment: AUC in healthy Chinese subject (8 subjects) with homozygous mutant of NAT2 genotype assessed as N-acetylisoniazid at 300 mg, po administered after overnight fast by HPLC method. The conditions noted are these: in vivo. It counts as ADME, organism-based. The essentials: as §1
The subject of series [15] is Homo sapiens. As to the kind of experiment: Clearance in healthy Chinese subject (8 subjects) with homozygous mutant of NAT2 genotype assessed as N-acetylisoniazid at 300 mg, po administered after overnight fast by HPLC method. It counts as ADME, organism-based. The conditions noted are these: in vivo.
Series [16] has as its system Homo sapiens. The series is described as follows: Cmax in healthy Chinese subject (8 subjects) with homozygous wild type NAT2 genotype assessed as N-acetylisoniazid at 300 mg, po administered after overnight fast by HPLC method. The conditions noted are these: in vivo. Also on record: dose 300 mg, route oral. It counts as ADME, organism-based.
Series [17] relates to Homo sapiens. As to the kind of experiment: AUC in healthy Chinese subject (8 subjects) with heterozygous mutant of NAT2 genotype assessed as N-acetylisoniazid at 300 mg, po administered after overnight fast by HPLC method. Type of series: ADME, organism-based. The following applies: in vivo. An outline of the steps:
as §1

For series [18], the system named is Homo sapiens. As to the kind of experiment: AUC in healthy Chinese subject (8 subjects) with homozygous mutant of NAT2 genotype at 300 mg, po administered after overnight fast by HPLC method. It counts as ADME, organism-based. The conditions noted are these: in vivo. The essentials: as §1
Series [19] concerns Homo sapiens. As to the kind of experiment: Cmax in healthy Chinese subject (8 subjects) with homozygous mutant of NAT2 genotype assessed as N-acetylisoniazid at 300 mg, po administered after overnight fast by HPLC method. Also on record: dose 300 mg, route oral. Type of series: ADME, organism-based. The conditions noted are these: in vivo.
Series [20] can be described thus: Clearance in healthy Chinese subject (8 subjects) with homozygous mutant of NAT2 genotype at 300 mg, po administered after overnight fast by HPLC method. It counts as ADME, organism-based. The conditions noted are these: human, in vivo.

Turning to `NNC(=O)c1ccncc1` [ISONIAZID], the highest concentration (Cmax) in [1] was found to be 4930 ng/mL; in the series with Homo sapiens [5] it was 3990 ng/mL; in series [6] it was 5720 ng/mL; in [10], 8280 ng/mL; with Homo sapiens [16] it was 5590 ng/mL; with Homo sapiens [19] it was 1380 ng/mL. Also, the AUC turned out to be 42200 ng·h/mL in the series on Homo sapiens [2]; 10400 ng·h/mL in the series with Homo sapiens [3]; 16300 ng·h/mL with Homo sapiens [8]; 10500 ng·h/mL in series [9]; 19800 ng·h/mL in the series with Homo sapiens [14]; 38000 ng·h/mL with Homo sapiens [17]. Further, the AUC with Homo sapiens [18] is 42200 ng·h/mL. In addition, the Activity in series [4] stood at 2.19 µg/mL. Further, the apparent clearance (CL/F) in series [7] is 501 mL/min; in series [12], 320 mL/min; in [20], 130 mL/min. In addition, the CL was determined as 8.03 L/h in the series with Homo sapiens [11], 7.4 L/h in the series on Homo sapiens [13] and 16.07 L/h in the series on Homo sapiens [15].
